Reference: ChEMBL document CHEMBL3797187, “Design, synthesis and biological evaluation of potent FAAH inhibitors” (Bioorg Med Chem Lett, 2016)

Assays:
[1] = target: T1, Fatty-acid amide hydrolase 1 (Homo sapiens) (UniProt O00519); assay: Inhibition of human recombinant FAAH expressed in sf21 cells using AMC-AA as substrate at 10 uM preincubated for 15 mins followed by substrate addition measured after 2 hrs by spectrophotometric analysis relative to control
T1 sequence (whole entry): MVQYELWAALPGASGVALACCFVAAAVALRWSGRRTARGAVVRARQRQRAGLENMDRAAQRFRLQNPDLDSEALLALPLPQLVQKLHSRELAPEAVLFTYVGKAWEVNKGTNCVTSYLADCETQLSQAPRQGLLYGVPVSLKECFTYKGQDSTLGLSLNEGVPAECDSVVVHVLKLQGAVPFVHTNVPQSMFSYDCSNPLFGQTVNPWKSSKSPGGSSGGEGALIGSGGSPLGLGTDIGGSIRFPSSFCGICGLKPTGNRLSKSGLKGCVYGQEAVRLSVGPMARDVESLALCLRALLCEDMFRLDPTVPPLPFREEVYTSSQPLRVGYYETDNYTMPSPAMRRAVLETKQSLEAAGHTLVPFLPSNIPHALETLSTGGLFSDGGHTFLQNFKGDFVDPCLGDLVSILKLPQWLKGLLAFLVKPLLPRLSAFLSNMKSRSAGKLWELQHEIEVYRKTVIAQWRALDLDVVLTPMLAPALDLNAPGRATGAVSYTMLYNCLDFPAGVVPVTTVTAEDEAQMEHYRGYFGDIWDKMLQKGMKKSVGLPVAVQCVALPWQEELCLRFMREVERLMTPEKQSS
In short: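 Human recombinant FAAH expressed in SF21 cells, 4 U/mL, preincubated 15 min with compound at 37 °C in Tris buffer pH 9. Hydrolysis of the fluorogenic substrate AMC-arachidonamide then measured. Single-point screen at 10 µM as % inhibition. IC50 from concentration-response, mean ± SEM of three experiments performed in duplicate.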

[2] = Cytotoxicity against human HEK293 cells assessed as growth inhibition at 10 uM after 72 hrs by MTS assay relative to control; format: cell-based; settings: read-out: GI
In short: (§1)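 Test compounds at 10 µM on human colorectal adenocarcinoma HT29 and human embryonic kidney HEK293 cells. Cell proliferation scored colorimetrically by MTS tetrazolium reduction to formazan (NADPH-dependent oxidoreductase activity as viable-cell readout). Reported as % inhibition at 10 µM.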

[3] = Cytotoxicity against human HT-29 cells assessed as growth inhibition at 10 uM after 72 hrs by MTS assay relative to control; format: cell-based; settings: read-out: GI; in short: as §1
[4] = target: T2, Fatty-acid amide hydrolase 1 (Homo sapiens, UniProt O00519); assay: Inhibition of human recombinant FAAH expressed in sf21 cells using AMC-AA as substrate preincubated for 15 mins followed by substrate addition measured after 2 hrs by spectrophotometric analysis
T2 sequence (O00519 whole entry): T1 sequence (whole entry)
In short: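 Human recombinant FAAH expressed in SF21 cells, 4 U/mL, preincubated 15 min with compound at 37 °C in Tris buffer pH 9. Hydrolysis of the fluorogenic substrate AMC-arachidonamide then measured. IC50 from concentration-response, mean ± SEM of three experiments performed in duplicate.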

[5] = target: T1, Fatty-acid amide hydrolase 1 (Homo sapiens); assay: Potency index, ratio of 5-(4-Pentyloxy-phenyl)-isoxazole-3-carboxylic acid adamantan-1-ylamide IC50 to compound IC50 for human recombinant FAAH expressed in sf21 cells

| Structure (SMILES) | inhibition [1] [%] | inhibition at 72 h, 10 µM [2] [%] | inhibition at 72 h, 10 µM [3] [%] | IC50 [4] [nM] | Ratio IC50 [5] |
| --- | --- | --- | --- | --- | --- |
| O=C(NC12CC3CC(CC(C3)C1)C2)c1cc(-c2ccc(-c3ccc(C(=O)N4CCOCC4)cc3)nc2)on1 | 12 | 10 | 0 | – | – |
| CN1CCN(C(=O)c2cccc(-c3ccc(-c4cc(C(=O)NC56CC7CC(CC(C7)C5)C6)no4)cc3)c2)CC1 | 44 | 47 | 55 | – | – |
| CC(=O)c1ccc(-c2ccc(-c3cc(C(=O)NC45CC6CC(CC(C6)C4)C5)no3)cc2)cc1 | 18 | 5 | 4 | – | – |
| O=C(NC12CC3CC(CC(C3)C1)C2)c1cc(-c2ccc(-c3ccccc3)nc2)on1 | 23 | 14 | 0 | – | – |
| CC(=O)c1ccc(-c2ccc(-c3cc(C(=O)NC45CC6CC(CC(C6)C4)C5)no3)cn2)cc1 | 13 | 5 | 0 | – | – |
| NC(=O)c1cccc(-c2cccc(OC(=O)NC3CCCCC3)c2)c1 [URB-597] | 98 | 0 | 0 | – | – |
| CCCCCOc1ccc(-c2cc(C(=O)NC34CC5CC(CC(C5)C3)C4)no2)cc1 | 79 | – | – | – | – |
| O=C(NC12CC3CC(CC(C3)C1)C2)c1cc(-c2ccc(-c3ccc(C(=O)N4CCOCC4)cc3)cc2)on1 | 24 | 23 | 0 | – | – |
| COc1ccc(-c2ccc(-c3cc(C(=O)NC45CC6CC(CC(C6)C4)C5)no3)cc2)cc1 | 15 | 2 | 0 | – | – |
| COc1cccc(-c2ccc(-c3cc(C(=O)NC45CC6CC(CC(C6)C4)C5)no3)cc2)c1 | 58 | 20 | 0 | 720 | – |
| N#Cc1cccc(-c2ccc(-c3cc(C(=O)NC45CC6CC(CC(C6)C4)C5)no3)cc2)c1 | 64 | 0 | 0 | 240 | 2 |
| O=C(NC12CC3CC(CC(C3)C1)C2)c1cc(-c2ccc(-c3ccncc3)nc2)on1 | 23 | 1 | 0 | – | – |
| CC(=O)c1cccc(-c2ccc(-c3cc(C(=O)NC45CC6CC(CC(C6)C4)C5)no3)cn2)c1 | 22 | 18 | 0 | – | – |
| O=C(NC12CC3CC(CC(C3)C1)C2)c1cc(-c2ccc(-c3cnc4ccccc4c3)cc2)on1 | 22 | 24 | 0 | – | – |
| COc1cc(-c2ccc(-c3cc(C(=O)NC45CC6CC(CC(C6)C4)C5)no3)cc2)cc(OC)c1OC | 42 | 32 | 6 | – | – |
| O=C(NC12CC3CC(CC(C3)C1)C2)c1cc(-c2ccc(-c3ccco3)cc2)on1 | 31 | 12 | 0 | – | – |

| Structure (SMILES) | inhibition [1] [%] | inhibition at 72 h, 10 µM [2] [%] | inhibition at 72 h, 10 µM [3] [%] | IC50 [4] [nM] | Ratio IC50 [5] |
| --- | --- | --- | --- | --- | --- |
| CN1CCN(C(=O)c2ccc(-c3ccc(-c4cc(C(=O)NC56CC7CC(CC(C7)C5)C6)no4)cc3)cc2)CC1 | 23 | 37 | 24 | – | – |
| COc1ccc(-c2ccc(-c3cc(C(=O)NC45CC6CC(CC(C6)C4)C5)no3)cc2)cc1OC | 14 | 29 | 7 | – | – |
| CC(=O)c1cccc(-c2ccc(-c3cc(C(=O)NC45CC6CC(CC(C6)C4)C5)no3)cc2)c1 | 56 | 16 | 1 | 590 | – |
| NC(=O)c1cccc(-c2ccc(-c3cc(C(=O)NC45CC6CC(CC(C6)C4)C5)no3)cn2)c1 | 20 | 1 | 14 | – | – |
| O=C(NC12CC3CC(CC(C3)C1)C2)c1cc(-c2ccc(-c3cccc(CN4CCOCC4)c3)cc2)on1 | 69 | 38 | 0 | 830 | – |
| CN1CCN(Cc2cccc(-c3ccc(-c4cc(C(=O)NC56CC7CC(CC(C7)C5)C6)no4)cc3)c2)CC1 | 63 | 93 | 97 | 1130 | – |
| COc1ccccc1-c1ccc(-c2cc(C(=O)NC34CC5CC(CC(C5)C3)C4)no2)cc1 | 47 | 25 | 2 | – | – |
| O=C(NC12CC3CC(CC(C3)C1)C2)c1cc(-c2ccc(-c3ccc(CN4CCOCC4)cc3)cc2)on1 | 16 | 20 | 0 | – | – |
| O=C(NC12CC3CC(CC(C3)C1)C2)c1cc(-c2ccc(-c3cccc(C(=O)N4CCOCC4)c3)cc2)on1 | 49 | 54 | 10 | – | – |
| O=C(NC12CC3CC(CC(C3)C1)C2)c1cc(-c2ccc(-c3ccncc3)cc2)on1 | 17 | 9 | 1 | – | – |
| CN1CCN(Cc2ccc(-c3ccc(-c4cc(C(=O)NC56CC7CC(CC(C7)C5)C6)no4)cc3)cc2)CC1 | 41 | 89 | 90 | – | – |
| CN1CCN(C(=O)c2ccc(-c3ccc(-c4cc(C(=O)NC56CC7CC(CC(C7)C5)C6)no4)cn3)cc2)CC1 | 10 | 3 | 0 | – | – |
| O=C(NC12CC3CC(CC(C3)C1)C2)c1cc(-c2ccc(-c3ccc4c(c3)OCO4)cc2)on1 | 18 | 9 | 0 | – | – |
| NC(=O)c1ccc(-c2ccc(-c3cc(C(=O)NC45CC6CC(CC(C6)C4)C5)no3)cc2)cc1 | 10 | 4 | 0 | – | – |
| NC(=O)c1cccc(-c2ccc(-c3cc(C(=O)NC45CC6CC(CC(C6)C4)C5)no3)cc2)c1 | 11 | 3 | 0 | – | – |
